Screens from PubChem.
NALP1 inh = inhibitors of NALP1 inflammasome in yeast; S. cerevisiae NALP1/ASC/caspase-1 growth, X-gal OD620, 72 h; inhibition, % at 10 µM; hit rate 0.61% among 280,000; AID 2071; in the data active = inhibition mostly above about 24%, no sharp cut-off; inactive = mostly below about 32%
NALP3 yeast inh = inhibitors of NALP3 inflammasome in yeast; Yeast reconstituted NLRP3/ASC/caspase-1, beta-gal luminescence, 24 h; inhibition, % at 10 µM; hit rate 0.39% among 330,000;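 active = inhibition of 50% or more; inactive = inhibition below 50%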;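 also: plate controls were induced DMSO wells for no effect and uninduced yeast grown without galactose for full effect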
UCH37 DUB inh = blocks the human deubiquitinase UCH37. inhibition, % (test concentration not listed). Q9Y5K5. AID 588478. purified proteasome/UCH37, Ub-AMC cleavage fluorescence. hit rate 0.33% among 330,000;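 active = mean inhibition over replicate wells above about 20%, limit read from the data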;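 also: 0% = compound-free wells with enzyme and 100% = wells lacking proteasome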
Target sequence (Q9Y5K5 whole entry, looked up): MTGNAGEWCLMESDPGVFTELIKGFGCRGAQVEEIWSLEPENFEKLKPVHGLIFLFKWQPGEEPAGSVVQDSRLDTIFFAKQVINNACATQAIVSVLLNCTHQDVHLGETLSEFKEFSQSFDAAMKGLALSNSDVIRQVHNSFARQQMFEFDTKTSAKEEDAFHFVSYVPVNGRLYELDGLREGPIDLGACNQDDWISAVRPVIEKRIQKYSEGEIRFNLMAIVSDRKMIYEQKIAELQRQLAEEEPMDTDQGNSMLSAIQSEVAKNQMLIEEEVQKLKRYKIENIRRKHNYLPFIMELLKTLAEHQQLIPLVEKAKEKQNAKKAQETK
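System: Proteasome-associated human UCH37 deubiquitinase; Input: 0.15 nM proteasome in added enzyme buffer; Also added: Ub-AMC substrate from 1 µM stock; Incubation: 30 min compound-proteasome preincubation then 25 min substrate reaction, room temperature; Detection: fluorescence, ex 355 nm, em 460 nm; Read-out: % inhibition of Ub-AMC cleavage fluorescence; Benchmarks: no-proteasome and no-compound wells.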
ALR inh = human ALR oxidase inhibition via reduced H2O2; purified ALR, DTT oxidation, H2O2 HRP-luminol luminescence; inhibition, % (concentration not given with the values); hit rate 3.8% among 290,000; AID 485317;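 active = mean replicate inhibition above about 79%, with every replicate also reaching it, limit read from the data; inconclusive = only one of the two criteria met; inactive = mean below limit and not every replicate reaching it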
Target sequence (P55789 whole entry, looked up): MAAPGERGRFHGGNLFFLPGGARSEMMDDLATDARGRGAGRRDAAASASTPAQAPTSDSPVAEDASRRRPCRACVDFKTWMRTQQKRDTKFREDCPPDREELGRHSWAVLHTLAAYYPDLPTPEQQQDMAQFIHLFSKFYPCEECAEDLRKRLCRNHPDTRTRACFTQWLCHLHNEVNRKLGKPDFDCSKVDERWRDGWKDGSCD
Calb FLC = affects C. albicans growth with fluconazole; C. albicans CaCi-2 + fluconazole, Alamar Blue growth, 48 h; growth inhibition, % (no concentration beside the values); AID 1979; hit rate 0.57% among 300,000;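 active = growth inhibition above about 58% in most replicates, limit read from the data, passing the limit was not always enough; inconclusive = exactly half the replicates above a set limit; inactive = most replicates below a set limit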;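 also: all wells also contain fluconazole at 8 µg/ml as a sub-toxic cotreatment; 0% = median of DMSO wells and 100% = median of geldanamycin control wells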
ATG4B inhibitor = blocks human ATG4B protease cleavage of LC3 substrate; hit rate 0.51% among 340,000; inhibition, % at 8.33 µM; ATG4B cleavage of LC3-PLA2, NBD-HPC fluorescence, 1 h; Q9Y4P1; AID 504462; in the data active = inhibition above about 40%
An asterisk follows results filed as active; ? = inconclusive; . = no result shown; ! = not confirmed by another sample. Hits are enriched below; roughly 4.8% of the tested compounds scored in any of these assays.

SMILES	NALP1 inh	NALP3 yeast inh	UCH37 DUB inh	ALR inh	Calb FLC	ATG4B inhibitor
O=S(=O)(Nc1nc2ccccc2nc1-[n+]1ccccc1)c1ccc(Cl)cc1	.	-4.0	1.5	4.4	-1.4	-1.0
O=C(NN=Cc1c[nH]c2ccccc12)c1ccn(Cc2ccc(Cl)cc2Cl)n1	.	.	-6.4	.	.	.
Cc1scc(C(=O)NN=Cc2ccc(OC(C)C)cc2)c1C	.	.	4.0	.	.	.
O=C(NN=Cc1ccccc1O)C(=O)N1CCCCCC1	.	.	1.6	.	.	.
O=C(NN=Cc1ccc(F)cc1)c1cc(-c2ccco2)nc2ccccc12	.	.	-34.2	.	.	.
CCN(CC)c1ccc(NC(=O)CCCCC(=O)Nc2ccc(N(CC)CC)cc2)cc1	.	0.9	5.0	?	-9.4	-8.7
CCOC(=O)C1=NN(C(C)=O)C2(CC(=O)N(c3cc(C)cc(C)c3)C2=O)C1 (centres undefined)	34.6	-1.8	0.7	-8.2	-3.2	-2.9
O=S(=O)(O)c1cc(O)ccc1O	.	3.9	-1.6	16.0	.	-6.6
N#Cc1ccccc1CSc1nc2ccc(NC(=O)c3ccccc3C(=O)O)cc2s1	-12.8	20.3	6.1	99.1*	-48.5	32.1
CC(=NNC(=O)CN1CCN(c2ccc(F)cc2)CC1)c1ccco1	.	.	2.7	.	.	.
CC(=NNC(=S)NC1CCCCC1)c1cccc(Br)c1	.	.	1.9	.	.	.
CCOC(=O)CSc1nc2sc3c(c2c(=O)n1-c1ccccc1)CCN(C(C)C)C3	30.1	9.9	-170.2	99.6*	8.2	-0.1
CN(C)c1ccc(CN(C(=O)c2ccccc2Br)C2CCS(=O)(=O)C2)cc1 (centres undefined)	9.2	7.6	0.0	95.7*	-11.5	-8.1
O=C1/C(=C\c2ccc(O)c(O)c2)C(c2ccccc2)=NN1c1ccccc1	-5.1	.	4.0	.	-16.9	5.9
CN(Cc1ccc(N(C)C)cc1)C(=O)c1cc2ccccc2o1	27.3	3.3	-0.3	76.4*	6.9	1.4
COc1cccc(/C=N/n2c(-c3cc(C)[nH]n3)n[nH]c2=S)c1OC	-70.1	21.2	.	96.5*	7.3	-6.6
CC1CCC(NC(=O)CCNC(=O)c2ccccc2)CC1 (centres undefined)	37.3	4.2	3.8	-2.5	106.9*	7.5
O=C(CNC(=O)c1ccncc1)NN=Cc1cc(Br)ccc1O	.	.	-2.5	.	.	.
CCOc1ccc2c(c1)C(C)=CC(C)(C)N2S(=O)(=O)c1ccc(C)cc1	1.9	3.2	0.7	.	112.5*	-1.6
CCc1ccc2c(c1)/C(=C/C(=O)c1cccs1)C(=O)N2	-8.4	34.7	0.0	10.7	98.0*	9.8
COc1ccc(-c2nc(CS(=O)CC(=O)NC3CCCCC3C)c(C)o2)cc1 (centres undefined)	3.5	-10.2	3.6	99.0*	0.0	-0.5
CCn1c(O)c(C=NN=Cc2ccccc2)c2ccc(C3=NNC(=O)CC3)cc21	.	.	7.8	.	.	.
O=C(CC1Sc2ncnn2C1=O)Nc1ccc(Br)cc1 (centres undefined)	85.0*	1.8	2.9	53.8	-12.8	2.5
Cc1cc(C(=O)Nc2nnc(C3CCCCC3)s2)no1	.	-23.7	7.2	86.4*	19.5	10.6
Oc1ccc(C2CNCCc3c2cc(O)c(O)c3Cl)cc1 (centres undefined)	.	3.2	2.4	99.1*!	-18.5	7.5
SMILES	NALP1 inh	NALP3 yeast inh	UCH37 DUB inh	ALR inh	Calb FLC	ATG4B inhibitor
CCN(CC)c1cccc(OC2=NS(=O)(=O)c3ccccc32)c1	8.5	1.5	1.6	99.0*	67.6	0.5
O=C1CSC(c2ccc(Cl)cc2)N1c1cccnc1 (centres undefined)	2.9	11.4	5.1	98.3*	-7.3	10.1
COc1ccc(-c2nc(CS(=O)CC(=O)NCc3ccc(F)cc3)c(C)o2)cc1 (centres undefined)	11.6	-2.4	-1.5	98.5*	-6.0	13.3
CCOC(=O)c1c(NC(=O)CSc2nc3ccccc3s2)sc(C)c1C	2.9	13.6	-0.8	98.0*	-11.2	0.7
Cc1ccc(NC(=O)c2cccc(N3C(=O)C4C5C=CC(C5)C4C3=O)c2)cc1C (centres undefined)	10.5	3.4	1.8	-17.9	6.9	-4.2
CC1(C)N=C(SCC(=O)Nc2ccc(Cl)cc2)C(c2ccc(Cl)cc2)=N1	36.5*	40.0	2.3	.	-1.5	-16.9
COc1cccc(Sc2ccccc2C=NNC(N)=O)c1	.	.	2.2	.	.	.
COCCn1c(=NC(=O)CSC(C)=O)sc2cc(OC)ccc21	.	12.9	4.1	97.7*	0.7	-19.3
O=C(Sc1cccc2cccnc12)c1ccc(F)cc1	-13.8	43.1	-0.1	.	.	.
O=C(CSc1nc(-c2ccccc2)c(-c2ccccc2)[nH]1)NCCN1C(=O)CSC1=O	-10.6	-17.9	0.4	98.8*	-7.8	-11.6
COc1cc(C)nc(NCc2ccccc2)n1	35.6	-1.8	1.0	.	-6.7	-15.1
CN1c2cccc3cccc(c23)N(C)C1c1cccs1	14.4	22.8	-0.3	90.4*	17.2	2.0
O=C1CSC(c2cccnc2)N1c1ccc(Cl)cc1 (centres undefined)	13.1	-1.7	5.8	98.9*	-4.0	-3.1
CN(C)c1ccc(NC(=O)CN2CCC(NC(=O)C3CCCCC3)CC2)cc1	-15.0	4.4	2.3	58.5	3.1	0.5
CNCc1ccccc1Sc1ccc(O)c(O)c1	20.8	.	1.5	98.7*	106.6*	-1.2
Oc1[nH]c(=S)sc1/C=C1\C(c2ccccc2)=Nc2ccccc21	14.0	.	5.9	48.7	1.5	99.4*
O=C(CSc1ccc2c(c1)OCCO2)Nc1ccc(Cl)cn1	-2.4	30.3	0.7	88.6*	13.6	4.6
Oc1ccc(/C(Cc2ccccn2)=N\Nc2ccccc2)c(O)c1	-4.3	22.3	.	99.0*	-34.3	1.8
COc1cccc(C(=O)N2CCN=C2SC)c1	-11.3	7.5	4.7	4.1	-30.4	-1.2
COc1ccc(Nc2cc(C)nc(NCc3ccccc3)n2)cc1	31.6	39.1	.	75.0*	3.3	3.6
COc1ccc(C=NN(CCC(=O)NC(C)(C)C)C2=NS(=O)(=O)c3ccccc32)cc1	.	.	-17.3	.	.	.
CCOc1ccccc1C1C(C#N)=C(N)Oc2cc(N)ccc21 (centres undefined)	1.6	-7.9	-5.1	98.3*	-14.1	-6.8
Cc1nnc(NC(=O)c2cccc(S(=O)(=O)N3CCc4ccccc43)c2)s1	1.0	2.2	27.5*	4.5	22.3	5.7
Cc1ccc(-c2cn(-c3ccccc3)c3[n+]2CCCS3)cc1	-2.7	4.0	4.2	-4.3	99.2*!	-9.4
Cc1ccc(NC(=O)CCCC(=O)O)c(Br)c1	-15.0	15.0	0.9	6.5	.	-3.4
SMILES	NALP1 inh	NALP3 yeast inh	UCH37 DUB inh	ALR inh	Calb FLC	ATG4B inhibitor
C[C@@H](C(=O)NCc1ccccc1)N1C(=O)C2CC=CCC2C1=O (some centres undefined)	36.4*	7.8	6.8	.	-13.7	-0.5
COCCn1c(SCC(=O)OCc2ccccc2)nc2c1c(=O)[nH]c(=O)n2C	.	-5.1	0.5	98.3*	1.9	-7.4
O=S(=O)(NN=Cc1c(F)cccc1Cl)c1ccccc1	.	.	-0.6	.	.	.
Cc1cc(-c2ccccc2)nc(NN=Cc2ccc(O)cc2O)n1	.	.	-2.5	.	.	.
CC(C)(C)S(=O)(=O)N1C[C@@H]2CC/C=C\C/C(c3ccccc3)=C\2[C@H]1CCO	.	.	20.5*	.	.	-10.7
CCCCC(CCCC)=NN=Cc1c(O)n(CC)c2cc(C3=NNC(=O)CC3)ccc12	.	.	-6.2	.	.	.
